Key:
[1] = molecular target: T1, Bifunctional dihydrofolate reductase-thymidylate synthase (Trypanosoma cruzi, UniProt Q27793); experiment: Inhibition of Trypanosoma cruzi DHFR by spectrophotometric assay
Outline: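 Recombinant bifunctional T. cruzi DHFR-TS in 50 mM Tris-HCl pH 7.0 with DHF, 100 µM NADPH and 0.5–1.0 µg enzyme; velocity from absorbance at 340 nm over 30 s at 22.6 °C. IC50 from velocities at several inhibitor concentrations for each of three DHF concentrations, then averaged; Ki calculated from IC50. Triplicates, repeated on different days.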

[2] = molecular target: T2, Dihydrofolate reductase (Homo sapiens, UniProt P00374); experiment: Inhibition of human DHFR by spectrophotometric assay
T2 sequence (P00374 whole entry): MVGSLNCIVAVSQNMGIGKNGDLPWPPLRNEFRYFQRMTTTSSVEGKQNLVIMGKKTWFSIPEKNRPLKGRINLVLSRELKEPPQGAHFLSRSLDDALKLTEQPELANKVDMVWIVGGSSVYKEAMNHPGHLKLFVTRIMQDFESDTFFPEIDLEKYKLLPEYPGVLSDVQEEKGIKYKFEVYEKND

[3] = molecular target: T1, Bifunctional dihydrofolate reductase-thymidylate synthase; experiment: Inhibition of Trypanosoma cruzi DHFR by Lineweaver-Burke plot
Outline: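 Recombinant bifunctional T. cruzi DHFR-TS; 50 mM Tris-HCl pH 7.0 with DHF, 100 µM NADPH and 0.5–1.0 µg enzyme; initial velocity followed at 340 nm for 30 s at 22.6 °C. Velocities taken at five DHF concentrations for each of three inhibitor concentrations; Ki read from Lineweaver–Burk plots.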

T1 sequence (Q27793 whole entry): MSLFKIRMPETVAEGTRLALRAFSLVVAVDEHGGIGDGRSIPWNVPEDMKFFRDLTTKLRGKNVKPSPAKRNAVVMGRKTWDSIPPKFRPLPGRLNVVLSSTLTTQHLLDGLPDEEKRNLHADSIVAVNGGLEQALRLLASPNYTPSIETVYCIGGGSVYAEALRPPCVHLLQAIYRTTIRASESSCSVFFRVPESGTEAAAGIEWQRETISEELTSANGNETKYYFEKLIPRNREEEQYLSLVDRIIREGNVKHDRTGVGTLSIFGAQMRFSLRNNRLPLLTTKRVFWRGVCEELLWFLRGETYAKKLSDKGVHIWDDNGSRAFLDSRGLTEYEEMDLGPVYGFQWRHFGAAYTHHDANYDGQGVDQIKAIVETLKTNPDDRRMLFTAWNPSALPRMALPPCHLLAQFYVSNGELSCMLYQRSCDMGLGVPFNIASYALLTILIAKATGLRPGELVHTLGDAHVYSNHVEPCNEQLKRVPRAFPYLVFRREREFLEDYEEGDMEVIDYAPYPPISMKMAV

IC50 [1] [nM]	Ki [1] [nM]	IC50 [2] [nM]	Ki [2] [nM]	Ki [3] [nM]	Compound
27.1	1.6	85.5	11.8	4.75	COc1ccc(NCc2ccc3nc(N)nc(N)c3c2)cc1OC
422	24.9	1340	188		CCCN(Cc1ccc2nc(N)nc(N)c2c1)c1ccc(OC)c(OCCCCC(=O)OC)c1
61	3.6	357	49.8		COc1ccc(NCc2ccc3nc(N)nc(N)c3c2)cc1OCCCC(=O)O
27	1.6	93.5	13		COC(=O)CCCCOc1cc(NCc2ccc3nc(N)nc(N)c3c2)ccc1OC
57.5	3.3	175	24.5		COC(=O)c1ccc(COc2cc(NCc3ccc4nc(N)nc(N)c4c3)ccc2OC)cc1
23.8	1.3	68.3	9.6	5.68	CCOC(=O)CCCOc1cc(NCc2ccc3nc(N)nc(N)c3c2)ccc1OC
20.2	6.6				COc1cc(NCc2ccc3nc(N)nc(N)c3c2C)cc(OC)c1OC [TRIMETREXATE]
